Reference: ChEMBL document CHEMBL2040808, “Design, synthesis, and in vitro activity of novel 2'-O-substituted 15-membered azalides” (J Med Chem, 2012)

Assays:
[1] = tested on: Staphylococcus aureus; experiment: Antibacterial activity against Staphylococcus aureus ATCC 13709 by broth microdilution method; type: functional
Procedure, shortened: (§1)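 Standard broth microdilution MIC against macrolide-sensitive strains. For streptococci, 5% horse serum replaced lysed horse blood in the broth, and inocula were grown on Columbia agar with 5% sheep blood. S. aureus was grown on Mueller–Hinton agar.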

[2] = tested on: Plasmodium falciparum; experiment: Antimalarial activity against chloroquine-sensitive Plasmodium falciparum 3D7A infected in type A rhesus-positive human erythrocytes assessed as [3H]hypoxanthine incorporation after 48 hrs by scintillation counting; type: functional, organism-based
Procedure, shortened: (§2)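 Modified semiautomated microdilution: compounds dissolved in DMSO, diluted in RPMI 1640 with 10% v/v human plasma, serial 1:2 dilutions in triplicate. Infected erythrocytes at 3% hematocrit, 0.25−0.55% parasitemia. [3H]hypoxanthine at 12.5−16 μCi/mL final. Incubated 48 h, 37 °C, in 5% O2/3% CO2/92% N2. Harvested on fiberglass strips, scintillation counted. IC50 by nonlinear regression of concentration−response curves.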

[3] = Selectivity ratio of IC50 for human HepG2 cells to IC50 for chloroquine-sensitive Plasmodium falciparum 3D7A; type: ADME, cell-based; settings: HepG2 cells versus Plasmodium falciparum 3D7A, read-out: Ratio IC50
Procedure, shortened: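 Selectivity is the HepG2 IC50 divided by the P. falciparum IC50. For HepG2, 50000 cells per well in RPMI 1640 with 10% FBS were exposed to 1:2 serial dilutions for 24 h at 37 °C, 5% CO2. MTS was added for 2 h and absorbance read at 490 nm. Parasite IC50 came from the 48 h [3H]hypoxanthine assay.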

[4] = Aqueous solubility of the compound at pH 4; type: physicochemical
[5] = tested on: Streptococcus pyogenes; experiment: Antibacterial activity against Streptococcus pyogenes isolate 3565 by broth microdilution method; type: functional; procedure, shortened: as §1
[6] = tested on: Plasmodium falciparum; experiment: Ratio of IC50 for azithromycin to compound IC50 for chloroquine-sensitive Plasmodium falciparum 3D7A infected in type A rhesus-positive human erythrocytes assessed as [3H]hypoxanthine incorporation after 48 hrs by scintillation counting; type: functional
[7] = tested on: Streptococcus pneumoniae; experiment: Antibacterial activity against Streptococcus pneumoniae isolate SP030 by broth microdilution method; type: functional; procedure, shortened: as §1
[8] = Selectivity ratio of IC50 for human HepG2 cells to IC50 for chloroquine-sensitive Plasmodium falciparum 3D7A; settings: HepG2 cells versus Plasmodium falciparum 3D7A
[9] = tested on: Plasmodium falciparum; experiment: Antimalarial activity against chloroquine-resistant Plasmodium falciparum W2 infected in type A rhesus-positive human erythrocytes assessed as [3H]hypoxanthine incorporation after 48 hrs by scintillation counting; type: functional, organism-based; procedure, shortened: as §2
[10] = tested on: Plasmodium falciparum; experiment: Ratio of IC50 for azithromycin to compound IC50 for chloroquine-resistant Plasmodium falciparum W2 infected in type A rhesus-positive human erythrocytes assessed as [3H]hypoxanthine incorporation after 48 hrs by scintillation counting; type: functional
[11] = tested on: HepG2; experiment: Cytotoxicity against human HepG2 cells after 24 hrs by MTS assay; type: cell-based; settings: HepG2, 24 h
Procedure, shortened: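 Hep G2 cells were kept in RPMI 1640 with 10% FBS at 37 °C and 5% CO2. Wells held 50000 cells and received 1:2 serial dilutions of compound (DMSO stock diluted in medium) for 24 h. MTS reagent was then added for 2 h, absorbance was read at 490 nm, and IC50 was taken from response curves.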

Compound | MIC [1] | IC50 [2] | selectivity ratio [3] | solubility [4] | MIC [5] | Ratio IC50 [6] | MIC [7] | selectivity ratio [8] | IC50 [9] | Ratio IC50 [10] | IC50 [11]
CC[C@H]1OC(=O)[C@H](C)[C@@H](O)[C@H](C)[C@@H](O[C@@H]2O[C@H](C)C[C@H](N(C)C)[C@H]2OCCCNCc2ccnc3ccccc23)[C@](C)(O)C[C@@H](C)CN(C)[C@H](C)[C@@H](O)[C@]1(C)O | > 64 µg/mL | 540 nM | 132 | > 10000 µg/mL | > 64 µg/mL | 3 | > 64 µg/mL | 132 | 432 nM | 3 | > 100 µM
CC[C@H]1OC(=O)[C@H](C)[C@@H](O[C@H]2C[C@@](C)(OC)[C@@H](O)[C@H](C)O2)[C@H](C)[C@@H](O[C@@H]2O[C@H](C)C[C@H](N(C)C)[C@H]2OCCCNCc2ccnc3ccccc23)[C@](C)(O)C[C@@H](C)CN(C)[C@H](C)[C@@H](O)[C@]1(C)O | > 64 µg/mL | 141 nM | 132 | > 10000 µg/mL | > 64 µg/mL | 3 | > 64 µg/mL | 132 | 78 nM | 3 | 45 µM
CC[C@H]1OC(=O)[C@H](C)[C@@H](O[C@H]2C[C@@](C)(OC)[C@@H](O)[C@H](C)O2)[C@H](C)[C@@H](O[C@@H]2O[C@H](C)C[C@H](N(C)C)[C@H]2OCCCNC(=O)CNc2ccnc3ccccc23)[C@](C)(O)C[C@@H](C)CN(C)[C@H](C)[C@@H](O)[C@]1(C)O | > 64 µg/mL | 119 nM | 132 | > 10000 µg/mL | > 64 µg/mL | 3 | > 64 µg/mL | 132 | 68 nM | 3 | > 100 µM
CC[C@H]1OC(=O)[C@H](C)[C@@H](O[C@H]2C[C@@](C)(OC)[C@@H](O)[C@H](C)O2)[C@H](C)[C@@H](O[C@@H]2O[C@H](C)C[C@H](N(C)C)[C@H]2OCCCNC(=O)CCCNc2ccnc3ccccc23)[C@](C)(O)C[C@@H](C)CN(C)[C@H](C)[C@@H](O)[C@]1(C)O | > 64 µg/mL | 220 nM | 132 | > 10000 µg/mL | > 64 µg/mL | 3 | > 64 µg/mL | 132 | 135 nM | 3 | > 100 µM
CC[C@H]1OC(=O)[C@H](C)[C@@H](O[C@H]2C[C@@](C)(OC)[C@@H](O)[C@H](C)O2)[C@H](C)[C@@H](O[C@@H]2O[C@H](C)C[C@H](N(C)C)[C@H]2OCCCNCc2ccc3ccccc3n2)[C@](C)(O)C[C@@H](C)CN(C)[C@H](C)[C@@H](O)[C@]1(C)O | > 64 µg/mL | 227 nM | 132 | > 10000 µg/mL | > 64 µg/mL | 3 | > 64 µg/mL | 132 | 55 nM | 3 | 30 µM
